For 8 molecules, IC50 and Inhibition results are on record in ChEMBL document CHEMBL1149089, “Evaluation of potent and selective small-molecule antagonists for the CXCR2 chemokine receptor” (J Med Chem, 2004).

The species entered for one assay is Homo sapiens. As to the kind of experiment: Compound was evaluated for GROalpha-mediated calcium mobilization in human polymorphonuclear neutrophils(PMNs). The format is functional. In a few lines: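 Human neutrophils stimulated with GROα, the CXCR2-selective ligand; calcium mobilization measured; mean ± SEM of at least three separate determinations.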
(Calcium flux is commonly read through the fluorescence of an indicator in the cells.)

Assay [1] relates to Oryctolagus cuniculus. As to the kind of experiment: Compound was evaluated for inhibition of topical model of delayed type hypersensitivity (DTH) at a dose of 62.5 ug in rabbits. The format is functional. Summed up: (§1)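 Rabbits sensitized by complete Freund's adjuvant injected in the nape of the neck; challenged intradermally 5 weeks later with tuberculin (10 units PPD). Compound in methanol (50 µL) or methanol vehicle applied topically to PPD sites 5 min after challenge and reapplied 4 h later. Skin-fold thickness at challenge site measured 48 h after challenge; % inhibition versus vehicle.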

Assay [2] addresses T1, C-X-C chemokine receptor type 1 (Homo sapiens, UniProt P25024).
T1 sequence (P25024 whole entry): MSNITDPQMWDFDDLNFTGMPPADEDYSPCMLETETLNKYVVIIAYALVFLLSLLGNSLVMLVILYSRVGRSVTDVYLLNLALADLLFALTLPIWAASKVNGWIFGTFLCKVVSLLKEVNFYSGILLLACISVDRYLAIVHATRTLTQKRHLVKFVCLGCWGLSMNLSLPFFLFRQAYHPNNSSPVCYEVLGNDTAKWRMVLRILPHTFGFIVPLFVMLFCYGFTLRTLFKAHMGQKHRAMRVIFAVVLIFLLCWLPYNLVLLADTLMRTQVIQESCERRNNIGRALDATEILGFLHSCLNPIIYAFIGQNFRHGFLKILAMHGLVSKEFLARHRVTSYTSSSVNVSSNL
As to the kind of experiment: Inhibition of binding of IL-8 to membranes of cloned CXC chemokine receptor 1 expressed in CHO Cells using [125I]IL-8 radioligand. Summed up:
(§2)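 Membranes from CHO cells stably expressing CXCR1 or CXCR2; competition against radiolabeled human recombinant [125I]IL-8; IC50 given as mean ± SEM of three individual experiments.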

In assay [3] the target is T2, C-X-C chemokine receptor type 2 (Homo sapiens, UniProt P25025).
T2 sequence (P25025 whole entry): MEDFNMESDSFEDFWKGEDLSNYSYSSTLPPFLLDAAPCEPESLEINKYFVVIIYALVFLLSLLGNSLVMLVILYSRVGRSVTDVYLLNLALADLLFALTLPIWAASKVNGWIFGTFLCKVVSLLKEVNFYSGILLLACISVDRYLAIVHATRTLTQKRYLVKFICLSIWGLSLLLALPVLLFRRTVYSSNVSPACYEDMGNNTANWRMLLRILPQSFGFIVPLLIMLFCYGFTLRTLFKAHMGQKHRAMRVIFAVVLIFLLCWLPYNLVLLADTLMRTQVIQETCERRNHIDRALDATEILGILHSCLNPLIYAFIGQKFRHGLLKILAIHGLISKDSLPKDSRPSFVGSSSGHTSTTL
As to the kind of experiment: Inhibition of binding of IL-8 to membranes of cloned CXC chemokine receptor 2 expressed in CHO Cells using [125I]IL-8 radioligand. In a few lines:
as §2

Assay [4] relates to Oryctolagus cuniculus. The assay can be described thus: Compound was evaluated for inhibition of topical model of delayed type hypersensitivity (DTH) at a dose of 500 ug in rabbits. The format is functional. In a few lines:
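Rabbits sensitized by complete Freund's adjuvant injection in the nape of the neck, then challenged intradermally 5 weeks later with tuberculin (10 units PPD). At 5 min post-challenge, compound in methanol (50 µL) or methanol vehicle was applied topically to PPD sites and reapplied 4 h later. Skin-fold thickness at the challenge site was read 48 h after PPD; % inhibition reported.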

The subject of assay [5] is Oryctolagus cuniculus. As to the kind of experiment: Compound was evaluated for inhibition of topical model of delayed type hypersensitivity (DTH) at a dose of 1000 ug in rabbits. Type of assay: functional. Summed up: as §1

With `N#Cc1c(Cl)ccc(NC(=O)Nc2ccccc2Br)c1O`, the IC50 (in general, the concentration that gives 50% inhibition) in the assay listed under Homo sapiens is 7.5 nM; in assay [2], 11100 nM; in assay [3], 57 nM. The Inhibition (commonly the drop in the measured response relative to a control, in per cent) in the assay on Oryctolagus cuniculus [1] was 3%.

The molecule `N#Cc1ccc(NC(=O)Nc2ccccc2Br)c(O)c1Br` yielded an Inhibition with Oryctolagus cuniculus [4] of 33%. Besides, the half-inhibitory concentration (IC50) in the assay filed under Homo sapiens worked out at 0.79 nM; in assay [2] it was 2600 nM; in assay [3], 6 nM.

`N#Cc1ccc(NC(=O)Nc2ccccc2Br)c(O)c1`: the Inhibition with Oryctolagus cuniculus [4] came to 31%. The IC50 in the assay listed under Homo sapiens is 53 nM; in assay [2], 15100 nM; in assay [3], 25 nM.

On to `N#Cc1ccc(NC(=O)Nc2ccccc2)c(O)c1`, for which the IC50 was found to be 120 nM in the assay filed under Homo sapiens, 21000 nM in assay [2] and 200 nM in assay [3]. Besides, in the assay with Oryctolagus cuniculus [5], the Inhibition is listed as 21%.

Consider `N#Cc1ccc(NC(=O)Nc2ccccc2Br)c(O)c1Cl`, for which the IC50 in the assay filed under Homo sapiens worked out at 2.6 nM; in assay [2], 4200 nM; in assay [3], 22 nM.

Consider `O=C(Nc1ccccc1)Nc1cccc([N+](=O)[O-])c1O`, for which the values for the IC50 (in the assay listed under Homo sapiens; in assay [2]; in assay [3]) were 511 nM, 33200 nM and 860 nM, respectively.

As to `O=C(Nc1ccccc1)Nc1cc([N+](=O)[O-])ccc1O`, the IC50 in the assay listed under Homo sapiens worked out at 13800 nM; in assay [2] it was 46200 nM; in assay [3], 10900 nM.

For `O=C(Nc1ccccc1)Nc1ccc([N+](=O)[O-])cc1O`, the values for the IC50 (in the assay filed under Homo sapiens; in assay [2]; in assay [3]) were 339 nM, 18200 nM and 320 nM, respectively.
